Data from ChEMBL document CHEMBL1156174, “Antiproliferative activity of synthetic naphthoquinones related to lapachol. First synthesis of 5-hydroxylapachol” (Bioorg Med Chem, 2010).

Tests used:
WiDr = assay: Growth inhibition of human WiDr cells after 48 hrs by sulforhodamine B assay; format: functional
Outline: (§1)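 Cells in RPMI 1640 with 5% heat-inactivated FCS and 2 mM L-glutamine at 37 °C, 5% CO2. Seeded per well: 7500 (HBL-100, SW1573), 15,000 (A2780, HeLa, T47D) or 20,000 (WiDr). Drug added day 1 in triplicate dilutions (DMSO 0.25% v/v) for 48 h. Cells fixed with cold TCA, 60 min, 4 °C, then SRB stained and read at 492 nm. NCI percentage-growth formulas used; GI50 taken at PG +50.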

HeLa = assay: Growth inhibition of human HeLa cells after 48 hrs by sulforhodamine B assay; format: functional; outline: as §1
A2780 = assay: Growth inhibition of human A2780 cells after 48 hrs by sulforhodamine B assay; format: functional; details: A2780, 48 h; outline: as §1
HBL-100 = assay: Growth inhibition of human HBL100 cells after 48 hrs by sulforhodamine B assay; format: functional; details: HBL-100, 48 h; outline: as §1
SW1573 = assay: Growth inhibition of human SW1573 cells after 48 hrs by sulforhodamine B assay; format: functional; details: SW1573, 48 h; outline: as §1
T47D = assay: Growth inhibition of human T47D cells after 48 hrs by sulforhodamine B assay; format: functional; outline: as §1
Artemia salina = assay: Toxicity in Artemia salina; format: organism-based; details: in vivo

Compound | GI50 (HeLa) [µM] | GI50 (A2780) [µM] | GI50 (SW1573) [µM] | GI50 (T47D) [µM] | GI50 (WiDr) [µM] | GI50 (HBL-100) [µM] | Activity (Artemia salina) [ppm]
NC1=CC(=O)c2cccc(O)c2C1=O | 5.7 | 3.1 | 2 | 4 | 3.5 | 2.9 | 
C=CC(C)(C)C1=C(O)C(=O)c2cccc(O)c2C1=O | 28 | 26 | 36 | 27 | 31 | 31 | 
CC(C)=CCOC1=CC(=O)c2c(O)cccc2C1=O | 18 | 12 | 17 | 28 | 18 | 27 | 
CC(C)(I)C1CC2=C(O1)C(=O)c1cccc(O)c1C2=O (centres undefined) | 2.4 | 2.1 | 2.3 | 2.3 | 1.9 | 2 | 
CC(C)=CCC1=C(O)C(=O)c2c(O)cccc2C1=O | 2.6 | 3.9 | 18 | 30 | 19 | 21 | 
COC1=C(CC=C(C)C)C(=O)c2c(OC)cccc2C1=O | 18 | 21 | 5.8 | 45 | 28 | 17 | 
CC1(C)CCC2=C(O1)C(=O)c1cccc(O)c1C2=O | 12 | 3.2 | 2.7 | 21 | 18 | 2.6 | 
CC(C)=CCOC1=CC(=O)c2cccc(O)c2C1=O | 4.5 | 2 | 7.7 | 23 | 7.3 | 19 | 
C=CC(C)(C)C1=C(O)C(=O)c2c(O)cccc2C1=O | 24 | 21 | 3.8 | 30 | 23 | 16 | 
CC(C)=CCOC1=C(CC=C(C)C)C(=O)c2cccc(O)c2C1=O | 20 | 5.9 | 5.1 | 28 | 22 | 20 | 
COC1=C(CC=C(C)C)C(=O)c2c(O)cccc2C1=O | 3.5 | 1.8 | 4.8 | 22 | 20 | 20 | 
O=C1C=C(O)c2cccc(O)c2C1=O | 90 | 28 | 86 | > 100 | > 100 | > 100 | 
O=C1C=C(O)c2c(O)cccc2C1=O | > 100 | > 100 | > 100 | > 100 | > 100 | > 100 | 
CC1(C)C=CC2=C(O1)C(=O)c1c(O)cccc1C2=O | 2.3 | 2.4 | 4.8 | 19 | 19 | 3.9 | 
CN(C)C1=CC(=O)c2c(O)cccc2C1=O | 19 | 16 | 35 | 38 | 32 | 30 | 
CN(C)C1=CC(=O)c2cccc(O)c2C1=O | 7.1 | 2.4 | 5.3 | 34 | 17 | 5.7 | 
CC1(C)CCC2=C(O1)C(=O)c1ccccc1C2=O [ALPHA-LAPACHONE] | 15 | 4 | 3.1 | 25 | 26 | 14 | 
O=C1C=CC(=O)c2c(O)cccc21 [JUGLONE] | 89 | 64 | 50 | 77 | 81 | 66 | 
CC(C)=CCC1=C(O)C(=O)c2ccccc2C1=O [LAPACHOL] | 2.3 | 1.9 | 34 | 76 | 36 | 7.8 | 5

These reach a lower GI50 (HeLa). Values come first.

GI50 (HeLa) [µM] | GI50 (A2780) [µM] | GI50 (SW1573) [µM] | GI50 (T47D) [µM] | Compound | GI50 (WiDr) [µM] | GI50 (HBL-100) [µM] | Activity (Artemia salina) [ppm]
0.42 | 0.57 | 0.7 | 8.1 | CC(C)=CCC1=C(O)C(=O)c2cccc(O)c2C1=O | 6.3 | 0.6 | 
1.7 | 1.7 | 1.3 | 1.8 | CC1(C)C2=C(OC1CI)C(=O)c1cccc(O)c1C2=O (centres undefined) | 2 | 1.9 | 
1.9 | 1 | 4.3 | 21 | CC(C)=CCOC1=C(CC=C(C)C)C(=O)c2c(O)cccc2C1=O | 11 | 1.6 | 
0.8 | 0.82 | 0.83 | 2.2 | C=C(C)C1CC2=C(O1)C(=O)c1cccc(O)c1C2=O (centres undefined) | 2 | 0.94 | 
2.2 | 2.2 | 2.8 | 23 | CC(C)(O[N+](=O)[O-])C1CC2=C(O1)C(=O)c1cccc(O)c1C2=O (centres undefined) | 18 | 2.8 | 
1.3 | 1.6 | 0.4 | 2.5 | CC1(C)C2=C(OC1CI)C(=O)c1c(O)cccc1C2=O (centres undefined) | 2 | 0.41 | 
1.8 | 2.1 | 2.5 | 20 | CC(C)(O[N+](=O)[O-])C1CC2=C(O1)C(=O)c1ccccc1C2=O (centres undefined) | 4.8 | 2.1 | 
2.1 | 2.6 | 1.9 | 21 | C=C(C)C1CC2=C(O1)C(=O)c1ccccc1C2=O (stereo not drawn) [DEHYDROISO-ALPHA-LAPACHONE] | 2.7 | 2.3 | 
0.81 | 1.1 | 0.76 | 2.3 | CC1(C)CCC2=C(O1)c1ccccc1C(=O)C2=O [LAPACHONE] | 2 | 0.69 | 
